Experimental data reported in ChEMBL document CHEMBL1134561, “6-Substituted-4-(3-bromophenylamino)quinazolines as putative irreversible inhibitors of the epidermal growth factor receptor (EGFR) and human epidermal growth factor receptor (HER-2) tyrosine kinases with enhanced antitumor activity” (J Med Chem, 2001).

What was measured:
[1] = test system: SW-620; test: Inhibition of cell growth of SW620 cell lines using cell-based assay; type: functional; conditions: Homo sapiens
Outline: (§1)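 Cells kept in RPMI-1640 with 5% fetal bovine serum and plated at 5.0 × 10^4/mL. Next day they were dosed at 0.5, 5, 50, 500 and 5000 ng/mL and cultured 2 days. Survival was read by sulforhodamine B. IC50 is the concentration inhibiting growth by 50%, taken from the five-point dose-response curve.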

[2] = target: Epidermal growth factor receptor (Homo sapiens, UniProt P00533); test: Inhibition of epidermal growth factor receptor using enzyme assay
Epidermal growth factor receptor, sequence (P00533 whole entry): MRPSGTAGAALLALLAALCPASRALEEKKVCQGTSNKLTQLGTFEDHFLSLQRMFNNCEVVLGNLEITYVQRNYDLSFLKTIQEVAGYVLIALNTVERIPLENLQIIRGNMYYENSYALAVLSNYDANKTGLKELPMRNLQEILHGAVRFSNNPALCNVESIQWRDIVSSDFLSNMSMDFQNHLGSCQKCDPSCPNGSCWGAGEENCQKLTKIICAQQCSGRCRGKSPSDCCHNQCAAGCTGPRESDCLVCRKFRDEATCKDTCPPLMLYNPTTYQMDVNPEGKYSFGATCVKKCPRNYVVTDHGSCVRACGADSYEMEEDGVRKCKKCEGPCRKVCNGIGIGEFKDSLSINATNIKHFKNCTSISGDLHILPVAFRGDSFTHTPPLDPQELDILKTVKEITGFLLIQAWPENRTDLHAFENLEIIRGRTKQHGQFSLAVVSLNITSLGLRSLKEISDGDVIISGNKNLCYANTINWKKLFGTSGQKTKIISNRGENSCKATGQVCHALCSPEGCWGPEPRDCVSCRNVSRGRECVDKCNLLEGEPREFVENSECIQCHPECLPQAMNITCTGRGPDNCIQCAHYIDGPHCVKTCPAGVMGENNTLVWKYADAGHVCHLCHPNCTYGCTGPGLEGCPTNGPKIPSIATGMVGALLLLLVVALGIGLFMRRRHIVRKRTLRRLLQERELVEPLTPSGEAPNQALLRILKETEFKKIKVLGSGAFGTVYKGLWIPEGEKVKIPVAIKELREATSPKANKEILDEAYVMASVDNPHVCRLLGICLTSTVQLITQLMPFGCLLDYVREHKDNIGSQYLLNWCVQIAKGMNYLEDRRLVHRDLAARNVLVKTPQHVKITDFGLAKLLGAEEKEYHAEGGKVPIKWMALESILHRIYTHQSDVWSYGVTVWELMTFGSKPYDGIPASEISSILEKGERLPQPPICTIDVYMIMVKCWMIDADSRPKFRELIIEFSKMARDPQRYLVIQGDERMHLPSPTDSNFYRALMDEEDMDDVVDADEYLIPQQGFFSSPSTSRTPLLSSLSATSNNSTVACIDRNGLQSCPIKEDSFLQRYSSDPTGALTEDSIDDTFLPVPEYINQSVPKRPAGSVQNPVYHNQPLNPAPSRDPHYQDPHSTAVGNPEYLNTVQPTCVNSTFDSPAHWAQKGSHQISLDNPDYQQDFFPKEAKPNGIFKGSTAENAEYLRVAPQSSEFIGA

[3] = test system: SK-BR-3; test: Inhibition of cell growth of SKBr3 cell lines using cell-based assay; type: functional; conditions: Homo sapiens; outline: as §1
[4] = test system: A-431; test: Inhibition of cell growth of human epidermoid carcinoma xenograft (A431) model using cell based assay; type: functional
[5] = target: Receptor tyrosine-protein kinase erbB-2 (Homo sapiens, UniProt P04626); test: Inhibition of human epidermal growth factor receptor (HER-2) using enzyme assay
Receptor tyrosine-protein kinase erbB-2, sequence (P04626 whole entry, the tested form may be a part): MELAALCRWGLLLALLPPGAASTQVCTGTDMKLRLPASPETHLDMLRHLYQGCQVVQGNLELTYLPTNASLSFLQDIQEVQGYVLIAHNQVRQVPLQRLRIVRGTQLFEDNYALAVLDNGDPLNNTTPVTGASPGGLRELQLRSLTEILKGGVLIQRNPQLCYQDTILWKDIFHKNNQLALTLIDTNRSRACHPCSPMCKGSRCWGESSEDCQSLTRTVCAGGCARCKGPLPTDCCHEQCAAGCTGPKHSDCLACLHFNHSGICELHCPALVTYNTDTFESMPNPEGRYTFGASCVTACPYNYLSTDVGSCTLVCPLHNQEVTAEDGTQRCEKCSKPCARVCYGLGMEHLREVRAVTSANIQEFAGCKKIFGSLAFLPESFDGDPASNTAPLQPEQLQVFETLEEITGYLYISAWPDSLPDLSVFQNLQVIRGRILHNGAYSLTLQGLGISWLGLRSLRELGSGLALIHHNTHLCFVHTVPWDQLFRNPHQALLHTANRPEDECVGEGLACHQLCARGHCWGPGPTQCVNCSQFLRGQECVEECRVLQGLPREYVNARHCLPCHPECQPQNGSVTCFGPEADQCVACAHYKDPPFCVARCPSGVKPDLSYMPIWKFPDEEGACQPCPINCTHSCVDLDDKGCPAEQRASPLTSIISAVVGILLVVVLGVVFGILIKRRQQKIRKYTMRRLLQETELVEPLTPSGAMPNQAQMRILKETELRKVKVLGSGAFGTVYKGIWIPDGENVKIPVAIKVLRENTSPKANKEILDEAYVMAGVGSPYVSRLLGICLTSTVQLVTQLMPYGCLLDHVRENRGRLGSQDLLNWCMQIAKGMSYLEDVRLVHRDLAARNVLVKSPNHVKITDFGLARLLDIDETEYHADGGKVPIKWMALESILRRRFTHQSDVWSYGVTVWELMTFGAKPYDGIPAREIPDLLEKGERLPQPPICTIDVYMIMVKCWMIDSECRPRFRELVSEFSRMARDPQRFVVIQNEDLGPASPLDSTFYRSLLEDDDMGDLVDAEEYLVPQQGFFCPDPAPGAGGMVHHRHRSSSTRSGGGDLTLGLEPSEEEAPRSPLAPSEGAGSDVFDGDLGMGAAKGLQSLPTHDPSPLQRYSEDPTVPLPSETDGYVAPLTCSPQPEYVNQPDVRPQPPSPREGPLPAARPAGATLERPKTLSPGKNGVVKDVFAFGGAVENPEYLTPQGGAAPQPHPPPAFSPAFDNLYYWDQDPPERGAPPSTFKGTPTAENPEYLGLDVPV
Outline: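 His6-tagged HER-2 cytoplasmic domain was expressed in Sf-9 cells and purified on Ni-NTA (about 80% pure). Enzyme (12.5 ng/well) was preincubated with compound 10 min at room temperature in HEPES pH 7.4. Autophosphorylation ran 1 h with MnCl2/Na3VO4/DTT buffer plus 0.1 mM ATP–50 mM MgCl2 (as added). Europium anti-phosphotyrosine time-resolved fluorescence was read at 340/615 nm. IC50 came from eight concentrations, mean of duplicates.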

[6] = test system: A-431; test: Inhibition of human epidermoid carcinoma xenograft (A431) tumor growth; type: functional, cell-based
Outline: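 Female athymic nu/nu mice received 5 × 10^6 A431 cells sc in the flank. At 80–120 mg tumor mass they were randomized, 10 per group. Dosing was oral, once daily on days 1–10, 40 mg/kg in 0.2% Klucel, with a vehicle control. Tumor mass [(length × width²)/2] was measured every 7 days from day 8 to 29. Relative growth is versus day 0, compared by Student t-test of log values.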

| SMILES | IC50 [1] [nM] | IC50 [2] [nM] | IC50 [3] [nM] | IC50 [4] [nM] | IC50 [5] [nM] | IC50 [6] [nM] |
| --- | --- | --- | --- | --- | --- | --- |
| O=C(/C=C/CN1CCOCC1)Nc1ccc2ncnc(Nc3cccc(Br)c3)c2c1 | 10700 | 74 | 13 | 1890 | 2780 | – |
| O=C(C#CCN1CCSCC1)Nc1ccc2ncnc(Nc3cccc(Br)c3)c2c1 | 581 | 95 | 2 | 83 | 124 | – |
| C/C=C\C(=O)Nc1ccc2ncnc(Nc3cccc(Br)c3)c2c1 | 12500 | – | 742 | – | 21700 | – |
| O=C(C#CCN1CCCCC1)Nc1ccc2ncnc(Nc3cccc(Br)c3)c2c1 | 302 | 57 | 2 | 32 | 73 | – |
| COCC#CC(=O)Nc1ccc2ncnc(Nc3cccc(Br)c3)c2c1 | 1730 | 9 | 46 | 268 | 33 | – |
| CN(C)/C=C/C(=O)Nc1ccc2ncnc(Nc3cccc(Br)c3)c2c1 | 12100 | 250 | 1760 | – | 25700 | 2100 |
| C=C(C)C(=O)Nc1ccc2ncnc(Nc3cccc(Br)c3)c2c1 | 20700 | – | 2220 | – | 15200 | – |
| CCN1CCN(CC#CC(=O)Nc2ccc3ncnc(Nc4cccc(Br)c4)c3c2)CC1 | 4600 | 65 | 62 | 598 | 183 | – |
| COC/C=C/C(=O)Nc1ccc2ncnc(Nc3cccc(Br)c3)c2c1 | 12100 | 1130 | 370 | 8500 | 8830 | – |
| CN1CCC=C(C(=O)Nc2ccc3ncnc(Nc4cccc(Br)c4)c3c2)C1 | 10500 | 115 | 478 | 2340 | 5040 | – |
| COCOCC#CC(=O)Nc1ccc2ncnc(Nc3cccc(Br)c3)c2c1 | 2080 | 59 | 92 | – | 122 | 306 |
| O=C(C#CCN1CCOCC1)Nc1ccc2ncnc(Nc3cccc(Br)c3)c2c1 | 1660 | 20 | 2 | 150 | 53 | – |
| C/C=C/C(=O)Nc1ccc2ncnc(Nc3cccc(Br)c3)c2c1 | 13100 | – | 1100 | – | 91300 | – |
| O=C(/C=C/CN1CCSCC1)Nc1ccc2ncnc(Nc3cccc(Br)c3)c2c1 | 8470 | 203 | 12 | 589 | 2810 | – |
| O=C(/C=C/Cn1cccn1)Nc1ccc2ncnc(Nc3cccc(Br)c3)c2c1 | 11100 | 1120 | 568 | 1370 | 15600 | – |
| COCC1CCCN1CC#CC(=O)Nc1ccc2ncnc(Nc3cccc(Br)c3)c2c1 (centres undefined) | 324 | 65 | 2 | 81 | 117 | – |
| O=C(C#CCO)Nc1ccc2ncnc(Nc3cccc(Br)c3)c2c1 | – | – | 43 | – | 16 | – |
| O=C(/C=C/CN1CCCCC1)Nc1ccc2ncnc(Nc3cccc(Br)c3)c2c1 | 2680 | 106 | 4 | 182 | 1560 | – |
| O=C(/C=C/CN1CCC(N2CCCCC2)CC1)Nc1ccc2ncnc(Nc3cccc(Br)c3)c2c1 | 4150 | 68 | 10 | 756 | 1590 | – |
| O=C(/C=C/N1CCOCC1)Nc1ccc2ncnc(Nc3cccc(Br)c3)c2c1 | 2020 | 215 | 1020 | – | 4180 | 1080 |

More lines, in order of falling IC50 [3], values ahead:

| IC50 [1] [nM] | IC50 [2] [nM] | IC50 [3] [nM] | IC50 [4] [nM] | IC50 [5] [nM] | IC50 [6] [nM] | SMILES |
| --- | --- | --- | --- | --- | --- | --- |
| 1500 | – | 17 | – | 378 | – | CC#CC(=O)Nc1ccc2ncnc(Nc3cccc(Br)c3)c2c1 |
| 4130 | – | 15 | – | 114 | 95 | C=CC(=O)Nc1ccc2ncnc(Nc3cccc(Br)c3)c2c1 |
| 2860 | 194 | 13 | 353 | 2920 | – | COC[C@@H]1CCCN1C/C=C\C(=O)Nc1ccc2ncnc(Nc3cccc(Br)c3)c2c1 |
| 530 | – | 11 | – | 14 | – | CN(C)CC#CC(=O)Nc1ccc2ncnc(Nc3cccc(Br)c3)c2c1 |
| 945 | 65 | 9 | 77 | 116 | – | COCCOCC#CC(=O)Nc1ccc2ncnc(Nc3cccc(Br)c3)c2c1 |
| 610 | 12 | 6 | 111 | 38 | – | CCN(CC)CC#CC(=O)Nc1ccc2ncnc(Nc3cccc(Br)c3)c2c1 |
| 232 | 85 | 4 | 77 | 113 | – | CC(C)N(C)CC#CC(=O)Nc1ccc2ncnc(Nc3cccc(Br)c3)c2c1 |
| 302 | 97 | 4 | 94 | 162 | – | CC(C)N(CC#CC(=O)Nc1ccc2ncnc(Nc3cccc(Br)c3)c2c1)C(C)C |
| 5890 | 62 | 3 | 564 | 634 | – | COCCN(C)C/C=C/C(=O)Nc1ccc2ncnc(Nc3cccc(Br)c3)c2c1 |
| 7530 | 14 | 3 | 329 | 414 | – | CN(C/C=C/C(=O)Nc1ccc2ncnc(Nc3cccc(Br)c3)c2c1)CCO |
| 470 | 107 | 3 | – | 458 | 128 | C=C(CN1CCOCC1)C(=O)Nc1ccc2ncnc(Nc3cccc(Br)c3)c2c1 |
| 2620 | 131 | 2 | 222 | 1910 | – | COC[C@@H]1CCCN1C/C=C/C(=O)Nc1ccc2ncnc(Nc3cccc(Br)c3)c2c1 |
| 198 | 62 | 2 | 42 | 177 | – | CCCN(CC#CC(=O)Nc1ccc2ncnc(Nc3cccc(Br)c3)c2c1)CCC |
| 2390 | 73 | 2 | 194 | 1160 | – | CCN(CC)C/C=C/C(=O)Nc1ccc2ncnc(Nc3cccc(Br)c3)c2c1 |
| 2280 | 90 | 2 | 145 | 1430 | – | CCCN(C/C=C/C(=O)Nc1ccc2ncnc(Nc3cccc(Br)c3)c2c1)CCC |
| 2340 | – | 2 | – | 301 | – | CN(C)C/C=C/C(=O)Nc1ccc2ncnc(Nc3cccc(Br)c3)c2c1 |
| 289 | 71 | 1 | – | 85 | 33 | C=CCN(C)CC#CC(=O)Nc1ccc2ncnc(Nc3cccc(Br)c3)c2c1 |
| 10100 | 85 | 1 | 616 | 733 | – | COC[C@H]1CCCN1C/C=C/C(=O)Nc1ccc2ncnc(Nc3cccc(Br)c3)c2c1 |
